Compound activity as filed in PubChem BioAssay.
m5-HT2A agonist: activates the mouse 5-HT2A serotonin receptor | activation, % at 7.6 µM | P35363 | AID 624169 | CHO-K1 mHTR2A beta-arrestin complementation, luminescence; percent of 30 µM serotonin response | actives 0.66% (n = 360,000);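 active = activation above a run cutoff, the mean activation of all tested compounds plus 3 SD, cut at about 14% in these data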
APJ antag: blocks the human apelin receptor APJ | inhibition, % at 20 µM | CHO-K1 APJ beta-arrestin complementation, luminescence | actives 0.32% (n = 330,000) | P35414;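 active = inhibition above about 40% at 20 µM, limit read from the data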;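 also: cells challenged with 10 nM apelin-13 agonist together with compound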
APJ ag: activates the human apelin receptor APJ; AID 2520; CHO-K1 APJ PathHunter beta-arrestin, luminescence; 0% DMSO wells, 100% apelin; P35414; activation, % at 20 µM; actives 0.11% (n = 330,000);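 active = activation more than six SD over the plate average, tested at 20 µM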
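Assay system – PathHunter CHO-K1 APJ (AGTRL-1) beta-arrestin reporter cells · Compound – one dose, 20 µM compound, 1% DMSO · Timing – compound 90 min 25 °C, reagent 1 h · Measured by – luminescence from split beta-galactosidase complementation, Galacton Star/Emerald II substrate · Measure – beta-arrestin recruitment to APJ as agonist activity, luminescent signal · Benchmarks – DMSO vs Apelin-13 10 nM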
CCR6 antag: antagonists of human CCR6 receptor; inhibition, % at 20 µM; P51684; CHO-K1 CCR6 PathHunter beta-arrestin, luminescence, CCL20-stimulated; actives 0.49% (n = 340,000);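 active = compounds whose inhibition of the agonist-driven luminescence signal at 20 µM reaches about 50%, limit read from the data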;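 also: cells stimulated with CCL20 at 14 nM final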
CXCR6 block: CXCR6 (human) receptor inhibition. O00574. CHO-K1 PathHunter CXCR6 beta-arrestin, luminescence. inhibition, % at 20 µM. actives 0.36% (n = 360,000); in the data active = inhibition above about 34%, passing the limit was not always enough;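 also: antagonist mode with CXCL16 agonist at 10 nM final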
EBI2 block: antagonists of human EBI2 receptor. EBI2 beta-arrestin recruitment, luminescence, 7a,25-OHC stimulated. inhibition, % at 5 µM. actives 0.81% (n = 360,000). AID 651636; in the data active = inhibition above about 38%;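 also: enzyme fragment complementation signal reports receptor beta-arrestin coupling in cells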
Target sequence (P32249 whole entry, looked up, the tested form may be a part): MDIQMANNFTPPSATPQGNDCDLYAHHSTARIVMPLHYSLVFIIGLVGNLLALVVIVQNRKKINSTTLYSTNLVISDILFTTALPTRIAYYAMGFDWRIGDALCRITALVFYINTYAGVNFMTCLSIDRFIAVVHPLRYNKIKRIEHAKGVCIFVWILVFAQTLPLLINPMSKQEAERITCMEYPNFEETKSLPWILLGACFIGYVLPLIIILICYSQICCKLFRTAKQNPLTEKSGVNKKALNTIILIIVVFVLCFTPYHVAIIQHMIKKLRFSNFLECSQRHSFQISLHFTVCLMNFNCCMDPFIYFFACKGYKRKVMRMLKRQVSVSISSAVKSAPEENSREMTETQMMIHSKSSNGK
MOR ag counter: OPRM1 agonism in mouse HTR2A counterscreen; activation, % at 9.3 µM; shares compounds with m5-HT2A agonist; U2OS OPRM1 beta-arrestin PathHunter, luminescence; DMSO 0%, DAMGO 9.3 µM 100%; actives 5.3% (n = 2,300);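 active = mean activation above the mean of DMSO-only wells plus 3 SD, cut at about 0.5% in these data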
HTR2A ag conf: confirmation of mouse HTR2A serotonin receptor agonists; actives 19% (n = 2,300); AID 624381; shares compounds with m5-HT2A agonist; activation, % at 7.6 µM; CHO-K1 PathHunter beta-arrestin recruitment, luminescence; DMSO 0%, 30 µM serotonin 100%;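 active = mean activation across triplicates above the hit threshold derived in the original primary screen, cut at about 15% in these data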
A number is an active result; n = inactive; x = no result given. Shown are actives, neighbours in structure and some others; about 2.2% of the full set was active somewhere.

SMILES	m5-HT2A agonist	APJ antag	APJ ag	CCR6 antag	CXCR6 block	EBI2 block	MOR ag counter	HTR2A ag conf
COc1ccc(Nc2nnc(-c3ccc(O)cc3)c3ccccc23)cc1	30	n	n	n	n	n	n	n
CCCCN(C=O)c1c(CC)nc2c(OCc3ccc(C(F)(F)F)cc3)cccn12	n	x	x	x	n	n	x	x
Cc1cccc(-n2ncc3c2CCCC3NC(=O)CCN2CCCO2)c1C (centres undefined)	16	n	n	n	n	n	n	n
O=C(c1ccccc1F)N1CCN(Cc2nc3sc4c(c3c(=O)[nH]2)CCCC4)CC1	15.6	n	n	n	n	n	n	n
COc1ccccc1C(c1nnnn1Cc1ccccc1)N1CCN(C2CCCC2)CC1 (centres undefined)	n	n	n	n	n	n	x	x
COc1ccc(NC(=O)CSc2ccc(-c3ccccn3)nn2)cc1OC	35	n	n	n	n	n	n	107
COc1cc(C(C)=O)ccc1OCC(O)CN1CCN(c2ccccn2)CC1 (centres undefined)	23	n	n	n	n	n	n	86
COc1ccc(-c2cc(C(=O)NCc3cccc(C(F)(F)F)c3)[nH]n2)c(C)c1	n	x	x	x	n	n	x	x
Cn1cc(-c2coc3c(C(=O)NCc4cccc(Cl)c4)cccc23)cn1	n	x	x	x	n	n	x	x
Cc1ccc(/C([O-])=C(/C(=S)NCc2ccccc2)[n+]2cccc(CO)c2)cc1[N+](=O)[O-]	n	x	x	n	n	n	x	x
O=C(Nc1cccc2nsnc12)c1ccc(-c2cccc(Cl)c2)o1	16	n	n	n	n	n	n	n
CN(Cc1ccccc1)C(=O)COC(=O)c1cc(NS(=O)(=O)c2cccs2)ccc1O	21.0	n	n	n	n	n	n	n
CCNC(=O)C1CCCN(C(=O)c2ccc3ccccc3c2)CC1 (centres undefined)	n	x	x	x	n	n	x	x
CCC(c1nnnn1-c1ccc(OC)cc1)N1CCN(C/C=C/c2ccccc2)CC1 (centres undefined)	15	x	x	x	n	n	n	24
COc1ccccc1CNC(=O)C1CCC(CNS(=O)(=O)c2ccc(F)cc2)CC1 (centres undefined)	20.9	n	n	n	n	n	n	n
Cc1ccc(C(=O)Nc2cc(=O)n(C)c(=O)n2C)cc1C	16	n	n	n	n	n	n	n
Cn1cc(CN2CCC(C(=O)NC(c3ccc(-c4ccccc4)cc3)c3cnccn3)CC2)c2ccccc21 (centres undefined)	n	x	x	x	n	n	x	x
COc1ccc(C2CCc3cc4c(cc3C2=NOC(C)=O)OCO4)cc1OC (centres undefined)	n	x	x	x	n	n	x	x
O=C(OCc1cccc(F)c1)c1ccc2c(=O)n3c(nc2c1)CCC3	18	n	n	n	n	n	n	n
Cc1c2cc(O)c(=O)cc-2oc2cc(O)c(O)cc12	n	n	n	n	n	n	x	x
Cc1ccc(C)c(S(=O)(=O)NCc2ccc(C(=O)N3CCN(c4ccccc4)CC3)cc2)c1	n	n	n	n	n	n	x	x
O=C(c1ccccn1)N(Cc1ccco1)C1(C(=O)Nc2ccc(Br)cc2)CCCCC1	n	x	x	x	n	n	x	x
Cc1ccc(C(=O)C=Cc2cccc(C)c2)cc1	n	x	x	n	n	n	x	x
C=CCNC(=O)O/N=C/c1csc([N+](=O)[O-])c1	17	n	n	n	n	n	n	n
CCOC(=O)C1(CCCc2ccccc2)CCN(C(=O)c2n[nH]c(CC)c2C)CC1	n	x	x	x	n	n	x	x
C=CCNc1ncnc2c1cnn2-c1ccc(C)cc1C	n	n	n	n	n	n	x	x
COCCCN1C(=O)C(CC(=O)NCCN2CCOCC2)CC(C(=O)N(C)C)=C1C (centres undefined)	n	x	x	x	n	n	x	x
CC1CN(C(=O)CSc2nc(N)c(NC(=O)c3ccc(C(F)(F)F)cc3)c(=O)[nH]2)CC(C)O1 (centres undefined)	n	x	x	x	n	n	x	x
C=CCNc1nc(-c2cccc(OC)c2O)nc2ccccc12	42	n	n	n	n	n	n	24
CC(=O)c1ccc(OCC(O)CN2CCN(CCO)CC2)cc1 (centres undefined)	17	n	n	n	n	n	n	n
